Laboratory results from ChEMBL document CHEMBL4043246, “Discovery of novel [1,2,4]triazolo[4,3-a]quinoxaline aminophenyl derivatives as BET inhibitors for cancer treatment” (Bioorg Med Chem Lett, 2017).

Key:
[1] = target: Nucleosome-remodeling factor subunit BPTF (Homo sapiens) (UniProt Q12830); assay: Inhibition of human partial length FALZ (S2791 to H2911 residues) expressed in bacterial expression system assessed as residual activity at 500 nM relative to control by BROMOscan assay
[2] = target: Bromodomain-containing protein 3 (Homo sapiens) (UniProt Q15059); assay: Inhibition of human partial length BRD3 BD2 (G306 to P416 residues) expressed in bacterial expression system assessed as residual activity at 500 nM relative to control by BROMOscan assay
[3] = target: ATPase family AAA domain-containing protein 2 (Homo sapiens) (UniProt Q6PL18); assay: Inhibition of human partial length ATAD2A (Q981 to R1108 residues) expressed in bacterial expression system assessed as residual activity at 500 nM relative to control by BROMOscan assay
[4] = Cell cycle arrest in human TY82 cells assessed as accumulation at G1 phase at 1 uM after 24 hrs by DAPI staining based assay (reference value: 73%); type: functional
[5] = Cell cycle arrest in human TY82 cells assessed as accumulation at sub-G1 phase at 3 uM after 24 hrs by DAPI staining based assay (reference value: 6%); type: functional
[6] = Cell cycle arrest in human TY82 cells assessed as accumulation at S phase at 10 uM after 24 hrs by DAPI staining based assay (reference value: 11%); type: functional
[7] = target: T1, Bromodomain-containing protein 4 (Homo sapiens, UniProt O60885); assay: Inhibition of human partial length BRD4 BD2 (K333 to E460 residues) expressed in bacterial expression system assessed as residual activity at 500 nM relative to control by BROMOscan assay
[8] = target: ATPase family AAA domain-containing protein 2B (Homo sapiens) (UniProt Q9ULI0); assay: Inhibition of human partial length ATAD2B (Q955 to R1082 residues) expressed in bacterial expression system assessed as residual activity at 500 nM relative to control by BROMOscan assay
[9] = target: T1, Bromodomain-containing protein 4; assay: Binding affinity to BRD4 BD1 (unknown origin)
[10] = AUCt in rat at 20 mg/kg, po; type: ADME, organism-based; conditions: in vivo
How it was run: (§1)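 Rat pharmacokinetics with single dosing, either intravenous at 2 mg/kg or oral at 5 or 20 mg/kg. AUC is reported both to the last time point (AUCt) and extrapolated to infinity, in ug.hr/mL.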

[11] = target: T1, Bromodomain-containing protein 4; assay: Inhibition of BRD4 BD1-BD2 (unknown origin) using tetraacetylated histone peptide as substrate after 2 hrs by alphascreen assay
Rattus norvegicus [12] = assay: AUCinfinity in rat at 20 mg/kg, po; type: ADME, organism-based; set-up: dose 20 mg/kg, time infinity, route oral; conditions: in vivo; how it was run: as §1
[13] = target: Protein polybromo-1 (Homo sapiens) (UniProt Q86U86); assay: Inhibition of human partial length PBRM1 BD5 (S645 to D766 residues) expressed in bacterial expression system assessed as residual activity at 500 nM relative to control by BROMOscan assay
Sequence of Protein polybromo-1 (Homo sapiens) (Q86U86 whole entry, the tested form may be a part): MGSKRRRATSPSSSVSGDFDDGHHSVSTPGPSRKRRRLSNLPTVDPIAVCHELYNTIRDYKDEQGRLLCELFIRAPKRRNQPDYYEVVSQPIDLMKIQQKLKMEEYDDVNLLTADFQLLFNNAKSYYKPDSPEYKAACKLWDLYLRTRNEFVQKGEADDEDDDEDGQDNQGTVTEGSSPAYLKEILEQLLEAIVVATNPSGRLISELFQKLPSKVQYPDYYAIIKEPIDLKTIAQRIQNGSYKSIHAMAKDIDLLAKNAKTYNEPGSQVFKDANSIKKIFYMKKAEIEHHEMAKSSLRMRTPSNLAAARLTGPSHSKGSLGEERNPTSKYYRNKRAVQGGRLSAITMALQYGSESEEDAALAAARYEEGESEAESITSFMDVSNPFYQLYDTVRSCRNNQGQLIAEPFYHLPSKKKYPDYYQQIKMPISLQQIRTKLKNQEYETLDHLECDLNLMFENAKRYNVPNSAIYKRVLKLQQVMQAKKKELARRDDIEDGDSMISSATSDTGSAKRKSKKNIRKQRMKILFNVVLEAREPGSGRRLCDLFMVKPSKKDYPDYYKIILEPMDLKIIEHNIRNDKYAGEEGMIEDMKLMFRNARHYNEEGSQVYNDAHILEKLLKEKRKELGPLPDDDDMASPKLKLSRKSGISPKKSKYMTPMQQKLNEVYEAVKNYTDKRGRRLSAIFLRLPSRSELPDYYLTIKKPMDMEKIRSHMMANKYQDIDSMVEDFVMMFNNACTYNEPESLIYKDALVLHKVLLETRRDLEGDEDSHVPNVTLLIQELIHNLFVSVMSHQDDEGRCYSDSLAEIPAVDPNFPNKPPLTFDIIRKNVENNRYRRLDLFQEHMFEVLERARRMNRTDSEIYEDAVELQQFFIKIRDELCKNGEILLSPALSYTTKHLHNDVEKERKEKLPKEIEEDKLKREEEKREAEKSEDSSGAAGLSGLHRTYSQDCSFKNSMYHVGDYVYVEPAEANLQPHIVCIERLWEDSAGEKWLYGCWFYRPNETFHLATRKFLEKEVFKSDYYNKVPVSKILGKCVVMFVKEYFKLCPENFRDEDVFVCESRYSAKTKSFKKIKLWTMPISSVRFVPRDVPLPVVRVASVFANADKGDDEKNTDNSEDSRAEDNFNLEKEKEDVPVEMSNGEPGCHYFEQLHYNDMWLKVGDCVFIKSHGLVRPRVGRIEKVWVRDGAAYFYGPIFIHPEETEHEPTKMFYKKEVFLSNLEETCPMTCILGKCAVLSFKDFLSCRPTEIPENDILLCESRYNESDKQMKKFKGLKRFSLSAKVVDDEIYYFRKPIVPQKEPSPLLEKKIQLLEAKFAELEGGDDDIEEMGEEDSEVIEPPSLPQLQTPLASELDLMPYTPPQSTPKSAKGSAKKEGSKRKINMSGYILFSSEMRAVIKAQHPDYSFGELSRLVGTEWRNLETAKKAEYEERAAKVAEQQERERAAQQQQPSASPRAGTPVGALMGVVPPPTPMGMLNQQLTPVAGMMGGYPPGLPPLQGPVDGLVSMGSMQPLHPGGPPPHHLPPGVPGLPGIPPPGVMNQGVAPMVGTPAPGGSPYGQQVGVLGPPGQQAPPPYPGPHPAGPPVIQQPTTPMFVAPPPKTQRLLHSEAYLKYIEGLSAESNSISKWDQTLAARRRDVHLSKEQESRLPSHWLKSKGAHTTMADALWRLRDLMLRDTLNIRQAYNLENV

[14] = target: Chromatin remodeling regulator CECR2 (Homo sapiens) (UniProt Q9BXF3); assay: Inhibition of human partial length CECR2 (P423 to D543 residues) expressed in bacterial expression system assessed as residual activity at 500 nM relative to control by BROMOscan assay
[15] = target: Bromodomain-containing protein 2 (Homo sapiens) (UniProt P25440); assay: Inhibition of human partial length BRD2 BD2 (E348 to D455 residues) expressed in bacterial expression system assessed as residual activity at 500 nM relative to control by BROMOscan assay
[16] = Cell cycle arrest in human TY82 cells assessed as accumulation at G2/M phase at 1 uM after 24 hrs by DAPI staining based assay (reference value: 9%); type: functional
Rattus norvegicus [17] = assay: Tmax in rat at 20 mg/kg, po; type: ADME, organism-based; conditions: in vivo
How it was run: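 Rat pharmacokinetics after a single intravenous dose of 2 mg/kg or oral doses of 5 mg/kg and 20 mg/kg. Reported parameters are Tmax, Cmax, T1/2, AUCt, AUC∞, CL, Vss and F(%). CL, Vss and F come from the intravenous/oral 2 and 5 mg/kg arms.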

[18] = Cell cycle arrest in human TY82 cells assessed as accumulation at G1 phase at 3 uM after 24 hrs by DAPI staining based assay (reference value: 73%); type: functional
[19] = Cell cycle arrest in human TY82 cells assessed as accumulation at G1 phase at 10 uM after 24 hrs by DAPI staining based assay (reference value: 73%); type: functional
Peregrin (Homo sapiens) = Peregrin (Homo sapiens) (UniProt P55201); assay: Inhibition of human partial length BRPF1 (E627 to G740 residues) expressed in bacterial expression system assessed as residual activity at 500 nM relative to control by BROMOscan assay
[20] = target: Transcription initiation factor TFIID subunit 1-like (Homo sapiens) (UniProt Q8IZX4); assay: Inhibition of human partial length TAF1L BD2 (Q1523 to D1654 residues) expressed in bacterial expression system assessed as residual activity at 500 nM relative to control by BROMOscan assay
Sequence of Transcription initiation factor TFIID subunit 1-like (Homo sapiens) (Q8IZX4 whole entry, the tested form may be a part): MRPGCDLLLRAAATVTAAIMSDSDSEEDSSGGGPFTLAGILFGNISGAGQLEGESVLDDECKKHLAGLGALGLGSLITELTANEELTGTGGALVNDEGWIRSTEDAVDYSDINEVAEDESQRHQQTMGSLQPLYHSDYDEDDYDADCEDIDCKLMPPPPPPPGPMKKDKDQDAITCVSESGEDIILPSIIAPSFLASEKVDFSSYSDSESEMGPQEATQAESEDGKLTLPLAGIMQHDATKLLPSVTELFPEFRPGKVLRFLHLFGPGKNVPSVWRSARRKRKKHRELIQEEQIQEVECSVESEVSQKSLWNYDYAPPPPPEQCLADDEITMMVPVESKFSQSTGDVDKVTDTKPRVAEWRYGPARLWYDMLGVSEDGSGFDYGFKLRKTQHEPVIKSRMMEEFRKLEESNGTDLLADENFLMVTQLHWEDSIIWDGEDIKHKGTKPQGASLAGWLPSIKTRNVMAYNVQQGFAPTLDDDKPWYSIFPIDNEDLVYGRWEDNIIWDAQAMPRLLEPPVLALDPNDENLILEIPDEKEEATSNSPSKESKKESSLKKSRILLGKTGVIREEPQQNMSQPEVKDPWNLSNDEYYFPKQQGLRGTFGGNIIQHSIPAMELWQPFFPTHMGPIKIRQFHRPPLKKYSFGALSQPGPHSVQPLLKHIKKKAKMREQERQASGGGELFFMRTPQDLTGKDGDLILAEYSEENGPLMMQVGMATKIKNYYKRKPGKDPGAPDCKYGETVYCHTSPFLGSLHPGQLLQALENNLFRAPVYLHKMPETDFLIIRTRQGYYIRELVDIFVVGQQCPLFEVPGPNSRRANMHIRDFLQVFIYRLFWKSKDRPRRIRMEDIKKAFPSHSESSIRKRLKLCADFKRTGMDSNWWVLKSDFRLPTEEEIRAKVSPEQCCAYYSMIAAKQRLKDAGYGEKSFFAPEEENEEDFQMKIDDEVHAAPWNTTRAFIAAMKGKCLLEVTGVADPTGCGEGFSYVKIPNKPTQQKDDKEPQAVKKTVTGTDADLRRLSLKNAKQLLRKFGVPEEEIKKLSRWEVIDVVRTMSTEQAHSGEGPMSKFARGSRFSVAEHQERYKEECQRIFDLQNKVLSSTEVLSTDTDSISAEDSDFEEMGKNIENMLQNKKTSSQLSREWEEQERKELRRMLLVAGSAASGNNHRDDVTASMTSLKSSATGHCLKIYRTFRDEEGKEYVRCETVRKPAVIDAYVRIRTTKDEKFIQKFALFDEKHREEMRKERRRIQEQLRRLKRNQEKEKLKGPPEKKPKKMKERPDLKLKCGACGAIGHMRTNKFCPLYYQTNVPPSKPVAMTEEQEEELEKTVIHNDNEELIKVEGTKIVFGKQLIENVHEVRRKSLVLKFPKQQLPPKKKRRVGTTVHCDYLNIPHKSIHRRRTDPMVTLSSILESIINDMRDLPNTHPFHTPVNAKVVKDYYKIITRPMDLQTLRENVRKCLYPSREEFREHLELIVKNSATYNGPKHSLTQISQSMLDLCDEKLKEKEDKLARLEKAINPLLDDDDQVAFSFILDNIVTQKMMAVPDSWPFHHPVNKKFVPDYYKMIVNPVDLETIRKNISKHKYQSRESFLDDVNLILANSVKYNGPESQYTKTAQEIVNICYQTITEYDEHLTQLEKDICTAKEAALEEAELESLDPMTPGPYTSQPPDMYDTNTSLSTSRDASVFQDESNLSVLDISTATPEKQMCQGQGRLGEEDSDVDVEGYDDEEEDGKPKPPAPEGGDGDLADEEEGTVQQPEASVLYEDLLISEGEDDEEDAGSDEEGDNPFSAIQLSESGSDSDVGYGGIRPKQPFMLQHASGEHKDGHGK

[21] = Stability in human liver microsomes assessed as parent compound remaining after 30 mins; type: ADME, microsome; conditions: read-out: Stability
How it was run: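 Incubated in vitro with mouse, rat or human liver microsomes for 30 minutes. Result expressed as percent of parent compound remaining.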

[22] = target: Transcription intermediary factor 1-alpha (Homo sapiens) (UniProt O15164); assay: Inhibition of human partial length TRIM24-phd-bromo (P790 to P977 residues) expressed in bacterial expression system assessed as residual activity at 500 nM relative to control by BROMOscan assay
[23] = Cell cycle arrest in human TY82 cells assessed as accumulation at G2/M phase at 3 uM after 24 hrs by DAPI staining based assay (reference value: 9%); type: functional
[24] = target: Bromodomain adjacent to zinc finger domain protein 2A (Homo sapiens) (UniProt Q9UIF9); assay: Inhibition of human partial length BAZ2A (M1792 to L1905 residues) expressed in bacterial expression system assessed as residual activity at 500 nM relative to control by BROMOscan assay
[25] = target: Bromodomain testis-specific protein (Homo sapiens) (UniProt Q58F21); assay: Inhibition of human partial length BRDT BD2 (K250 to E382 residues) expressed in bacterial expression system assessed as residual activity at 500 nM relative to control by BROMOscan assay
[26] = Antiproliferative activity against human TY82 cells; type: functional, cell-based
[27] = target: SWI/SNF-related matrix-associated actin-dependent regulator of chromatin subfamily A member 4 (Homo sapiens) (UniProt P51532); assay: Inhibition of human partial length SMARCA4 (A1448 to S1575 residues) expressed in bacterial expression system assessed as residual activity at 500 nM relative to control by BROMOscan assay
Sequence of SWI/SNF-related matrix-associated actin-dependent regulator of chromatin subfamily A member 4 (Homo sapiens) (P51532 whole entry, the tested form may be a part): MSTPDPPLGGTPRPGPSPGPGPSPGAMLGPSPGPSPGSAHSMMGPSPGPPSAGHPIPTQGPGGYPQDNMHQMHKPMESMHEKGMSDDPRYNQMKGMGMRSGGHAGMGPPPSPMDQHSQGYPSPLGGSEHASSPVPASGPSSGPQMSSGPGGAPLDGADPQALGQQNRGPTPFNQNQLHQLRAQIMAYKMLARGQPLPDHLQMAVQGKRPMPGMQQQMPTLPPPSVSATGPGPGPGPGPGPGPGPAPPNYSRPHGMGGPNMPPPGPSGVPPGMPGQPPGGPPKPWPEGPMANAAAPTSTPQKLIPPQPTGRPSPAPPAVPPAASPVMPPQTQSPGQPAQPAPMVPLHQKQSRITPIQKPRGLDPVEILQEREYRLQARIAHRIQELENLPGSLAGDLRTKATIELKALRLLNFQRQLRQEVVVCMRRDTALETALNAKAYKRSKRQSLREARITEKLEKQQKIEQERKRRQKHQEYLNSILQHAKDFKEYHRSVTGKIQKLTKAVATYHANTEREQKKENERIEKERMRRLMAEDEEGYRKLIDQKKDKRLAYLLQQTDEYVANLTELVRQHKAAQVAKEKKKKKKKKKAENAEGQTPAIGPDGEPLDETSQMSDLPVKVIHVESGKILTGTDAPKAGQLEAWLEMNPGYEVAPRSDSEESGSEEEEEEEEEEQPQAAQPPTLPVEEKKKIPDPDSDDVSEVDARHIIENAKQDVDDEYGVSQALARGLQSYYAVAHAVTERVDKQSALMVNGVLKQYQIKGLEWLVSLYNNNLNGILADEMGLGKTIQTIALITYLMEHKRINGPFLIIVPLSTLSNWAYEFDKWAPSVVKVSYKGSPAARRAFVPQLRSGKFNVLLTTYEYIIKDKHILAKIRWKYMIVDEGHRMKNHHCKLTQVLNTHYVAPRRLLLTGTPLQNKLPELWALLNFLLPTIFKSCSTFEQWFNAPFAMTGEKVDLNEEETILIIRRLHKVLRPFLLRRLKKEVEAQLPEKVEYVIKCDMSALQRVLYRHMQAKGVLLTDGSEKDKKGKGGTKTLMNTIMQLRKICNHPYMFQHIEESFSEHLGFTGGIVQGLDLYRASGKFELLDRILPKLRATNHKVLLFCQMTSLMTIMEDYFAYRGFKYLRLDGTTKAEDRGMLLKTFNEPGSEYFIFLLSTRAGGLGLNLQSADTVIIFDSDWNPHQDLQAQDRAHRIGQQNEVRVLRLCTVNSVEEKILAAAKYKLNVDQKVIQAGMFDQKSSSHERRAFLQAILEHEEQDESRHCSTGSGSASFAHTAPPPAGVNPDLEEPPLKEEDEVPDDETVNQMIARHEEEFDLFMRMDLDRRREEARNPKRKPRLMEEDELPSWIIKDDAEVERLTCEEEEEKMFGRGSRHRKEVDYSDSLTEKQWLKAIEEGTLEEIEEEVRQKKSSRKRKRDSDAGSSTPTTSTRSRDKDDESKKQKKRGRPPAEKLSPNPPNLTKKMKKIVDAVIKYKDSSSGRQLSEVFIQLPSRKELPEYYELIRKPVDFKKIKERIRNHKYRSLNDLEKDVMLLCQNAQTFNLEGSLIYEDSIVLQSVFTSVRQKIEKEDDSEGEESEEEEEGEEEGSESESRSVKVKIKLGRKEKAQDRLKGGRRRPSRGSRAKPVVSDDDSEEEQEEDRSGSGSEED

[28] = target: CREB-binding protein (Homo sapiens) (UniProt Q92793); assay: Inhibition of human partial length CREBBP (R1081 to G1197 residues) expressed in bacterial expression system assessed as residual activity at 500 nM relative to control by BROMOscan assay

Compound: Cc1nnc2c(Nc3cccc(CNC(=O)C(C)C)c3)nc3ccccc3n12
- Activity [1]: 90%
- Activity [2]: 30%
- Activity [3]: 100%
- Activity [4]: 81%
- Activity [5]: 4%
- Activity [6]: 2%
- Activity [7]: 16%
- Activity [8]: 96%
- Kd [9]: 27 nM
- AUC(0-t) [10]: 20600 ng·h/mL
- IC50 [11]: 68 nM
- AUC (Rattus norvegicus [12]): 25300 ng·h/mL
- Activity [13]: 84%
- Activity [14]: 88%
- Activity [15]: 19%
- Activity [16]: 8%
- Tmax (Rattus norvegicus [17]): 1.3 h
- Activity [18]: 89%
- Activity [19]: 88%
- Activity (Peregrin (Homo sapiens)): 37%
- Activity [20]: 83%
- remaining at 0.5 h [21]: 92%
- Activity [22]: 100%
- Activity [23]: 4%
- Activity [24]: 85%
- Activity [25]: 14%
- IC50 [26]: 2500 nM
- Activity [27]: 100%
- Activity [28]: 87%
